Results reported in ChEMBL document CHEMBL4177600, “Identification of novel PI3K inhibitors through a scaffold hopping strategy” (Bioorg Med Chem Lett, 2017).
Converted amounts (≈) assume the structure as drawn.

Experiments:
[1] = Stability in mouse liver microsomes assessed as parent compound remaining at 0.5 uM after 30 mins by LC-MS/MS analysis; format: ADME, microsome; conditions: read-out: Stability
How it was run: (§1)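 Single time-point stability assay: 0.5 µM compound, 0.5 mg/ml human or mouse liver microsomes in 0.1 M potassium phosphate pH 7.4, with NADPH-regenerating system, 30 min at 37 °C with shaking. Reaction quenched with acetonitrile/0.1% formic acid and centrifuged; supernatant analysed by LC-MS/MS. Reported as percent remaining; duplicates.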

[2] = Stability in human liver microsomes assessed as parent compound remaining at 0.5 uM after 30 mins by LC-MS/MS analysis; format: ADME, microsome; conditions: read-out: Stability; how it was run: as §1
[3] = AUC (infinity) in BALB-C mouse at 8 mg/kg, iv by LC-MS/MS analysis; format: ADME, organism-based; set-up: dose 8 mg/kg, time infinity, route intravenous; conditions: in vivo
How it was run: (§2)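 BALB-C mice dosed IV (10% NMP/50% PEG300/40% saline) or PO (10% NMP/90% PEG300). Plasma sampled at 6 (IV) or 8 (PO) time points; compound measured by LC/MS/MS. Parameters from bicompartmental model fit; each value is the mean of 3 independent samples.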

CYP2D6 = CYP2D6 (Homo sapiens, UniProt P10635); assay: Inhibition of CYP2D6 (unknown origin) at 10 uM relative to control; format: ADME
Chain of CYP2D6 (P10635 whole entry): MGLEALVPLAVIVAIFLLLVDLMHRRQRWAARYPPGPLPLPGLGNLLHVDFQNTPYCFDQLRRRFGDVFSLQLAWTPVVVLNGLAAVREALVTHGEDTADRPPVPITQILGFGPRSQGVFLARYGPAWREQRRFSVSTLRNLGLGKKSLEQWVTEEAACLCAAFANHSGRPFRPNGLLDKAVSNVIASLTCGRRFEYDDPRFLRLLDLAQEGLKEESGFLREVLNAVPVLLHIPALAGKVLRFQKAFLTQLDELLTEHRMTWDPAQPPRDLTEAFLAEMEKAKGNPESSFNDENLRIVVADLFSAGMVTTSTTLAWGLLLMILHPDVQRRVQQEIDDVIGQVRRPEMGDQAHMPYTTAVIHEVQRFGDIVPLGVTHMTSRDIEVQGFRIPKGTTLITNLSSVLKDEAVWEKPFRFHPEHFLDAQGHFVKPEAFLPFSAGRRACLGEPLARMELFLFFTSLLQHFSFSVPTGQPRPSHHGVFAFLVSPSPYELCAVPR
How it was run: (§3)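 CYP1A2, 2C9, 2C19, 2D6 and 3A4 inhibition measured at 10 µM test compound in duplicate; percent inhibition reported.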

CYP3A4 = CYP3A4 (Homo sapiens, UniProt P08684); assay: Inhibition of CYP3A4 (unknown origin) at 10 uM relative to control; format: ADME; how it was run: as §3
Chain of CYP3A4 (P08684 whole entry): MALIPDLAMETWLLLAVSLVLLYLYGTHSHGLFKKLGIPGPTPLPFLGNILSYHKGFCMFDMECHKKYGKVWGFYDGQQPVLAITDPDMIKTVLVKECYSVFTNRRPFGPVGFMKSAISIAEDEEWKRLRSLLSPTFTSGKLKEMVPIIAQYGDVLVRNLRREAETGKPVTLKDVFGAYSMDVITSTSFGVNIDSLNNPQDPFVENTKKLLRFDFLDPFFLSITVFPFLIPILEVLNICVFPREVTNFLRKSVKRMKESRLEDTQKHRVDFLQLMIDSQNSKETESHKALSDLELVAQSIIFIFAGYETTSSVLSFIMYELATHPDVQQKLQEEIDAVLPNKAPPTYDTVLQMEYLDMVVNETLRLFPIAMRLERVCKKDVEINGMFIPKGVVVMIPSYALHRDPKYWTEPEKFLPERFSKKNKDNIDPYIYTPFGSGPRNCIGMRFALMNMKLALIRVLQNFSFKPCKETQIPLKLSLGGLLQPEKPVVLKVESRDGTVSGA

CYP2C9 = CYP2C9 (Homo sapiens, UniProt P11712); assay: Inhibition of CYP2C9 (unknown origin) at 10 uM relative to control; format: ADME; how it was run: as §3
Chain of CYP2C9 (P11712 whole entry): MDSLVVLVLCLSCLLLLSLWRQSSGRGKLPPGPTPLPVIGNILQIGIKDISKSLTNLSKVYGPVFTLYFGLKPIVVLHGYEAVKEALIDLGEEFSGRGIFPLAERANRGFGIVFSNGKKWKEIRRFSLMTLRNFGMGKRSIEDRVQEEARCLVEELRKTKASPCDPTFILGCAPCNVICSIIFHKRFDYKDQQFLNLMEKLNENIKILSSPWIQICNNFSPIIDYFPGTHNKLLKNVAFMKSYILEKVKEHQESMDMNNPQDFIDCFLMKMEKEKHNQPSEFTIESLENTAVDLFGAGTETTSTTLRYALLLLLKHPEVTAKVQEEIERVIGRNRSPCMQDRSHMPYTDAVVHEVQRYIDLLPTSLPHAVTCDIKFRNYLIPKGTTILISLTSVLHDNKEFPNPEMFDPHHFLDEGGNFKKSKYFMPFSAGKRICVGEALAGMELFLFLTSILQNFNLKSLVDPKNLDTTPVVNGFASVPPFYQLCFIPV

[4] = Permeability of the compound at 300 uL after 5 hrs by PAMPA; format: ADME; conditions: read-out: permeability
How it was run: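 Pre-coated PAMPA plates with a tri-layer phospholipid membrane. Donor held compound in PBS at the highest concentration soluble in PBS; acceptor was PBS. Incubated 5 h at room temperature, with propranolol and sorafenib (10 µM) as high and low permeability controls. Donor and acceptor concentrations measured by LC-MS/MS; Pe (10^-6 cm/s) calculated from acceptor/equilibrium concentrations, 0.3 cm² area and well volumes.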

CYP1A2 = biological target: T1, CYP1A2 (Homo sapiens, UniProt P05177); assay: Inhibition of CYP1A2 (unknown origin) at 10 uM relative to control; format: ADME; how it was run: as §3
T1 sequence (P05177 whole entry): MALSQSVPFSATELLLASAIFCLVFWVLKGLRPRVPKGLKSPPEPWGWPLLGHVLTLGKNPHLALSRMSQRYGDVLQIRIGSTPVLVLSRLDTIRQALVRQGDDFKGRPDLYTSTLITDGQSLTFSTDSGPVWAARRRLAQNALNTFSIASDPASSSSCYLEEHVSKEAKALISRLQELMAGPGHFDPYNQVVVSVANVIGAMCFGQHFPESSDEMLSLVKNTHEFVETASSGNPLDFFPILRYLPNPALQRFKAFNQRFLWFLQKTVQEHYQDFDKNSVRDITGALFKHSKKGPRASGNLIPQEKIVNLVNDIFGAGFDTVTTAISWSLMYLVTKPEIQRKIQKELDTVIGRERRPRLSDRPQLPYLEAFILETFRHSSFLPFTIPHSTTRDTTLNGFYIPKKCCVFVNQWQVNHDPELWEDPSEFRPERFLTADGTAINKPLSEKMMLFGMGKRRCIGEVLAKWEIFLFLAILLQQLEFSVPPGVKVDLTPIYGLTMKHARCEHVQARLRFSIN

[5] = AUC (infinity) in BALB-C mouse at 8 mg/kg, po by LC-MS/MS analysis; format: ADME, organism-based; set-up: dose 8 mg/kg, route oral, time infinity; conditions: in vivo; how it was run: as §2
[6] = Volume of distribution in BALB-C mouse at 8 mg/kg, iv by LC-MS/MS analysis; format: ADME, organism-based; conditions: in vivo
How it was run: (§4)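 BALB-C mice dosed IV in 10% NMP/50% PEG300/40% saline or PO in 10% NMP/90% PEG300. Plasma sampled at 6 (IV) or 8 (PO) time points and quantified by LC/MS/MS. Parameters come from a bicompartmental model fit; values are means of 3 independent samples. Plasma levels were compared with AKT-P EC50 from U2OS cells converted to ng/ml.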

[7] = Half-life in BALB-C mouse at 8 mg/kg, po by LC-MS/MS analysis; format: ADME, organism-based; conditions: in vivo; how it was run: as §2
[8] = Kinetic solubility of the compound in phosphate buffered saline at pH 7.4 at 1 to 2 mg measured after 24 hrs by HPLC analysis; format: physicochemical; conditions: read-out: Kinetic_solubility
How it was run: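 Solid compound (1–2 mg) in 1 mL PBS, pH 7.4, inverted in test tubes for 24 h. Samples centrifuged, supernatant analysed by HPLC with diode-array detection, with peak area compared to a standard of known concentration. LC-MS/MS used when UV signal was too low or the chromophore poor. Reported in µM.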

CYP2C19 = CYP2C19 (Homo sapiens, UniProt P33261); assay: Inhibition of CYP2C19 (unknown origin) at 10 uM relative to control; format: ADME; how it was run: as §3
Chain of CYP2C19 (P33261 whole entry, the tested form may be a part): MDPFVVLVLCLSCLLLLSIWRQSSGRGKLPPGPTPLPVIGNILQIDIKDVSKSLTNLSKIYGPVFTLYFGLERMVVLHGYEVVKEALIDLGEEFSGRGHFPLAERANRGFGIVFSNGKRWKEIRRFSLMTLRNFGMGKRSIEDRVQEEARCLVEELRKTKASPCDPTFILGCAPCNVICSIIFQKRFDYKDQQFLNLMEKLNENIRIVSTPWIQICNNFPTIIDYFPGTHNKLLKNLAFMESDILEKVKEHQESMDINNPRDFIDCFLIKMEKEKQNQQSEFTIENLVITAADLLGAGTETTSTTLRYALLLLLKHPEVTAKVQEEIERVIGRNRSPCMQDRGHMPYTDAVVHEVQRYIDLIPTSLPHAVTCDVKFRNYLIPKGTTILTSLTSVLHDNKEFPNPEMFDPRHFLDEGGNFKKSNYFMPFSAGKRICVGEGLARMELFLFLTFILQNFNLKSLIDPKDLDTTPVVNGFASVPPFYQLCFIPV

[9] = biological target: Serine/threonine-protein kinase mTOR (Homo sapiens, UniProt P42345); assay: Inhibition of recombinant human GST-tagged mTOR catalytic domain (1360 to 2549 residues) expressed in baculovirus expression system by AlexaFluor647-labeled kinase tracer 314 based LanthaScreen assay
[10] = Cmax in BALB-C mouse at 8 mg/kg, po by LC-MS/MS analysis; format: ADME, organism-based; set-up: dose 8 mg/kg, route oral; conditions: in vivo; how it was run: as §2
[11] = Half-life in BALB-C mouse at 8 mg/kg, iv by LC-MS/MS analysis; format: ADME, organism-based; conditions: in vivo; how it was run: as §2
[12] = Oral bioavailability in BALB-C mouse at 8 mg/kg by LC-MS/MS analysis; format: ADME, organism-based; conditions: in vivo; how it was run: as §4
[13] = Clearance in BALB-C mouse at 8 mg/kg, iv by LC-MS/MS analysis; format: ADME, organism-based; conditions: in vivo
How it was run: (§5)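 Mice (BALB-C) given IV dose in 10% NMP/50% PEG300/40% saline; plasma sampled at 6 times, levels by LC/MS/MS.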

Mus musculus [14] = assay: Clearance in BALB-C mouse at 8 mg/kg, iv by LC-MS/MS analysis relative to hepatic blood flow; format: ADME, organism-based; conditions: in vivo
[15] = Tmax in BALB-C mouse at 8 mg/kg, po by LC-MS/MS analysis; format: ADME, organism-based; conditions: in vivo; how it was run: as §4
[16] = Tmax in BALB-C mouse at 10 mg/kg, po by LC-MS/MS analysis; format: ADME, organism-based; conditions: in vivo; how it was run: as §4
[17] = Oral bioavailability in BALB-C mouse at 10 mg/kg by LC-MS/MS analysis; format: ADME, organism-based; conditions: in vivo; how it was run: as §4
[18] = biological target: PI3-kinase p110-delta/p85-alpha (Homo sapiens, UniProt O00329); assay: Inhibition of recombinant human full-length N-terminal His6-tagged p110delta/human full-length p85alpha expressed in baculovirus infected Sf21 insect cells using PIP2 as substrate by HTRF assay; conditions: read-out: Ki(app)
Chain of PI3-kinase p110-delta/p85-alpha (P27986 whole entry): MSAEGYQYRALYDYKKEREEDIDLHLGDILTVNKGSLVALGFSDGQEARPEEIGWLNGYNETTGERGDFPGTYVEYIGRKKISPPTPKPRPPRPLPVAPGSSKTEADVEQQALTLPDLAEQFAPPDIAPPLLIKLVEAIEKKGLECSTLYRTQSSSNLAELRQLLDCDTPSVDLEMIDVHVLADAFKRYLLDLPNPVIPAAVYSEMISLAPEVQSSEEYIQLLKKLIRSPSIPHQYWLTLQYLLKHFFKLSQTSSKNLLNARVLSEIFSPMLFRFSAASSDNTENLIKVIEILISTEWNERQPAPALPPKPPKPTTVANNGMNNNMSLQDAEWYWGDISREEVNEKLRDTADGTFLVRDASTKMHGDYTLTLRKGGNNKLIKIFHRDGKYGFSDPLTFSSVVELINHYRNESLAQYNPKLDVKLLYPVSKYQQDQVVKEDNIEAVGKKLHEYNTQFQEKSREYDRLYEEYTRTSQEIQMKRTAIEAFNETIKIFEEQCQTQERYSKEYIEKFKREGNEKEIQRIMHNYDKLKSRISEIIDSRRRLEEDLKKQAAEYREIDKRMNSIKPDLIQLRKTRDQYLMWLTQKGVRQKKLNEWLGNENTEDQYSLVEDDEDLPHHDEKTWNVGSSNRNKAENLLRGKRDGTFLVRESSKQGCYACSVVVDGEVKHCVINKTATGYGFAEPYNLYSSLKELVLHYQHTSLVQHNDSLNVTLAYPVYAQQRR
Chain of PI3-kinase p110-delta/p85-alpha (O00329 whole entry): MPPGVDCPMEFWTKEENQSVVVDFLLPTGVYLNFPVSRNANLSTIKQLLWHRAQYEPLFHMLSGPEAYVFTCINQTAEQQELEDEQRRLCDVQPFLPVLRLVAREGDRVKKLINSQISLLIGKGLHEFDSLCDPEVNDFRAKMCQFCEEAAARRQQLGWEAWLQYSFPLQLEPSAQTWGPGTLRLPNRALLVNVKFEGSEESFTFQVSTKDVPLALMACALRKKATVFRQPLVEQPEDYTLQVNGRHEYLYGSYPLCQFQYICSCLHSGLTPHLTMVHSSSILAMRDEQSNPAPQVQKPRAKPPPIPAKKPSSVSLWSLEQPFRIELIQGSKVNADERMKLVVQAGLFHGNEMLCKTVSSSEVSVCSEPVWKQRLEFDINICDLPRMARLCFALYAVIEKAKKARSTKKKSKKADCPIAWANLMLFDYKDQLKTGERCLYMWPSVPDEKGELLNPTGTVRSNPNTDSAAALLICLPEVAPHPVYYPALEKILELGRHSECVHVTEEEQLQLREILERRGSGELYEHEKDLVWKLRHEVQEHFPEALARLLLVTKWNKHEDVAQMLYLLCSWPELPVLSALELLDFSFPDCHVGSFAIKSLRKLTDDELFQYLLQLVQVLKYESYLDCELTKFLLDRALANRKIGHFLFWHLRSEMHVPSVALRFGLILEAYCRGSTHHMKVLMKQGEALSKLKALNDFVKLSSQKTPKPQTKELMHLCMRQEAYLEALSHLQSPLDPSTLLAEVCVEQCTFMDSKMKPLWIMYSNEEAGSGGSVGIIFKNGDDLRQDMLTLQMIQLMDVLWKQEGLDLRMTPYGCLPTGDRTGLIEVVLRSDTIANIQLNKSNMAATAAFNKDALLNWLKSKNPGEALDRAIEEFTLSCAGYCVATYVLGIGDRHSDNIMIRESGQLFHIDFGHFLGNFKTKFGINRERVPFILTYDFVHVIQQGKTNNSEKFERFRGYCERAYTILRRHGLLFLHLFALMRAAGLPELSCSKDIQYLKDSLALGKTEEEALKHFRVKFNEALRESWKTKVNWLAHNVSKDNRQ

[19] = Half-life in BALB-C mouse at 10 mg/kg, po by LC-MS/MS analysis; format: ADME, organism-based; conditions: in vivo; how it was run: as §2
[20] = biological target: PI3-kinase p110-alpha/p85-alpha (Homo sapiens, UniProt P42336); assay: Inhibition of full-length human P110alpha (1 to 1068 residues)/N-terminal GST-fused p85alpha (1 to 724 residues) expressed in baculovirus expression system by ADP Hunter assay; conditions: read-out: Ki(app)
Mus musculus [21] = assay: Clearance in BALB-C mouse at 5 mg/kg, iv by LC-MS/MS analysis relative to hepatic blood flow; format: ADME, organism-based; conditions: in vivo
[22] = biological target: Voltage-gated inwardly rectifying potassium channel KCNH2 (Homo sapiens, UniProt Q12809); assay: Inhibition of human ERG by Tracer Red dye based fluorescence polarization assay
How it was run: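 hERG binding measured with Predictor hERG kit per kit instructions, read by fluorescence polarization.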

[23] = AUC (infinity) in BALB-C mouse at 5 mg/kg, iv by LC-MS/MS analysis; format: ADME, organism-based; set-up: dose 5 mg/kg, time infinity, route intravenous; conditions: in vivo; how it was run: as §2
[24] = Inhibition of PI3K in serum-stimulated human U2OS cells assessed as decrease in AKT1 phosphorylation at S473 by C-ELISA; format: cell-based
How it was run: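 U2OS osteosarcoma cells grown in 0.1% FBS, then serum-stimulated; endogenous phospho-Akt1 (Ser473) quantified by cell ELISA with chemiluminescent substrate. EC50 from sigmoid dose-response fit; two independent experiments in duplicate.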

[25] = biological target: Phosphatidylinositol 4,5-bisphosphate 3-kinase catalytic subunit gamma isoform (Homo sapiens, UniProt P48736); assay: Inhibition of recombinant full-length human N-terminal His6-tagged p110gamma expressed in baculovirus infected Sf21 insect cells using PIP2 as substrate by HTRF assay; conditions: read-out: Ki(app)
[26] = Half-life in BALB-C mouse at 5 mg/kg, iv by LC-MS/MS analysis; format: ADME, organism-based; conditions: in vivo; how it was run: as §2
[27] = Volume of distribution in BALB-C mouse at 5 mg/kg, iv by LC-MS/MS analysis; format: ADME, organism-based; conditions: in vivo; how it was run: as §4
[28] = Cmax in BALB-C mouse at 10 mg/kg, po by LC-MS/MS analysis; format: ADME, organism-based; set-up: dose 10 mg/kg, route oral; conditions: in vivo; how it was run: as §2
[29] = AUC (infinity) in BALB-C mouse at 10 mg/kg, po by LC-MS/MS analysis; format: ADME, organism-based; set-up: dose 10 mg/kg, time infinity, route oral; conditions: in vivo; how it was run: as §2
Mus musculus [30] = assay: Time at which plasma concentration stays above cellular EC50 for inhibition of AKT phosphorylation in BALB-C mouse at 10 mg/kg, po measured up to 24 hrs by LC-MS/MS analysis; format: organism-based; conditions: in vivo; how it was run: as §4
U2OS = assay: Inhibition of AKT phosphorylation in human U2OS cells
PI3K p110 beta/p85 alpha = PI3K p110 beta/p85 alpha (Homo sapiens, UniProt P42338); assay: Inhibition of p110beta/85alpha (unknown origin) using PIP2 as substrate by HTRF assay; format: protein-complex assay; conditions: read-out: Ki(app)
Chain of PI3K p110 beta/p85 alpha (P27986 whole entry): as the sequence (P27986 whole entry) above
Chain of PI3K p110 beta/p85 alpha (P42338 whole entry): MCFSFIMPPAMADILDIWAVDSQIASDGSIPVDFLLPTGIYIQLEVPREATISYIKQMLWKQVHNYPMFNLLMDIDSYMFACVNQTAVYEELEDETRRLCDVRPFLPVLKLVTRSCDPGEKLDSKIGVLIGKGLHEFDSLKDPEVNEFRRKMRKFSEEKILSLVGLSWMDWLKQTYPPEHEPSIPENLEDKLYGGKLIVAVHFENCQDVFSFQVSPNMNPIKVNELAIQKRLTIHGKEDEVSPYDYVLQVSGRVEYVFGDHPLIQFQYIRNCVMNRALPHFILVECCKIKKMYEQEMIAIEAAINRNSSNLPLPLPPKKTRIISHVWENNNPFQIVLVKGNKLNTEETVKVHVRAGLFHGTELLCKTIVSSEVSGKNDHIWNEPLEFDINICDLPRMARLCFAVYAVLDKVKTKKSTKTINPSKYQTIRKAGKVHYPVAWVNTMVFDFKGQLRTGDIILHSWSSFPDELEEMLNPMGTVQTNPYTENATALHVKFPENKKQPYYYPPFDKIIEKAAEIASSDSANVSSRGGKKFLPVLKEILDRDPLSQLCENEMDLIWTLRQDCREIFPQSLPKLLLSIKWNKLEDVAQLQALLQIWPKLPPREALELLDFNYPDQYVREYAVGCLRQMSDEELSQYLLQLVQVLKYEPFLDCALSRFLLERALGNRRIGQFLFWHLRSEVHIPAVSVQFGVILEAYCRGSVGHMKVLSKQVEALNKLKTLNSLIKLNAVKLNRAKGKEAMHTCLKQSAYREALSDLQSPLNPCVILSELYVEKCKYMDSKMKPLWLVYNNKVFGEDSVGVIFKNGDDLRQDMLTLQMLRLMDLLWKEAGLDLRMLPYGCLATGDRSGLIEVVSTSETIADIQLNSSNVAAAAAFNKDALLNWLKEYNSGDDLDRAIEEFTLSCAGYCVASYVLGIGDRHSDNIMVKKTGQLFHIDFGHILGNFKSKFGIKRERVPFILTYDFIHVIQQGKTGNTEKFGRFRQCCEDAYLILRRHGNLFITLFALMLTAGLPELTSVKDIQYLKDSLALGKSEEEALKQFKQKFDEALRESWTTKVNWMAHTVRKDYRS

[31] = Clearance in BALB-C mouse at 5 mg/kg, iv by LC-MS/MS analysis; format: ADME, organism-based; conditions: in vivo; how it was run: as §5

## CS(=O)(=O)N1CCN(Cc2cn3cc(-c4cnc(N)nc4)nc(N4CCOCC4)c3n2)CC1
[1]
  remaining at 0.5 h, 0.5 µM: 100%
[2]
  remaining at 0.5 h, 0.5 µM: 100%
[3]
  AUC(0-inf): 14200 ng·h/mL
CYP2D6
  inhibition at 10 µM: < 25%
CYP3A4
  inhibition at 10 µM: < 25%
CYP2C9
  inhibition at 10 µM: < 25%
[4]
  Papp at 5 h: 0.26 ×10⁻⁶ cm/s
CYP1A2
  inhibition at 10 µM: < 25%
[5]
  AUC(0-inf): 12600 ng·h/mL
[6]
  Vd: 0.8 L/kg
[7]
  half-life: 8.38 h
[8]
  solubility kinetic at 24 h: 50 µM (≈ 23.7 µg/mL)
CYP2C19
  inhibition at 10 µM: < 25%
[9]
  IC50: 4880 nM
[10]
  Cmax: 1130 ng/mL
[11]
  half-life: 1.36 h
[12]
  bioavailability: 88.6%
[13]
  clearance: 9.33 mL/min/kg
Mus musculus [14]
  CL: < 50%
[15]
  Tmax: 1 h

## CS(=O)(=O)N1CCN(Cc2cc3c(N4CCOCC4)nc(-c4cnc(N)nc4)c(Cl)n3n2)CC1
[16]
  Tmax: 0.5 h
[1]
  remaining at 0.5 h, 0.5 µM: 100%
[17]
  bioavailability: 43.1%
[2]
  remaining at 0.5 h, 0.5 µM: 100%
CYP2D6
  inhibition at 10 µM: < 25%
[18]
  Ki: 8.4 nM
CYP3A4
  inhibition at 10 µM: < 25%
CYP2C9
  inhibition at 10 µM: < 25%
[19]
  half-life: 3.22 h
[20]
  Ki: 2.1 nM
[4]
  Papp at 5 h: 1.51 ×10⁻⁶ cm/s
Mus musculus [21]
  CL: < 50%
CYP1A2
  inhibition at 10 µM: < 25%
[22]
  IC50: > 30000 nM
[8]
  solubility kinetic at 24 h: 100 µM (≈ 50.8 µg/mL)
[23]
  AUC(0-inf): 8100 ng·h/mL
CYP2C19
  inhibition at 10 µM: < 25%
[24]
  EC50: 34.5 nM
[25]
  Ki: 16.7 nM
[26]
  half-life: 0.61 h
[27]
  Vd: 1.24 L/kg
[9]
  IC50: 5410 nM
[28]
  Cmax: 1370 ng/mL
[29]
  AUC(0-inf): 6980 ng·h/mL
Mus musculus [30]
  Time: > 12 h
U2OS
  EC50: 0.01753 µg/mL (≈ 0.0345 µM)
PI3K p110 beta/p85 alpha
  Ki: 71.9 nM
[31]
  clearance: 12.5 mL/min/kg
